Laboratory results: ChEMBL document CHEMBL4130464, “Cytotoxic Prenylated Stilbenes Isolated from Macaranga tanarius” (J Nat Prod, 2017)
Non-standard residues stand in square brackets, D forms with d. Residues, ends and D or L forms follow the SMILES beside them. *: point of attachment. Dolaproine = CO[C@@H]([C@@H]1CCCN1)[C@@H](C)C(=O)O; Dil = CC[C@H](C)[C@H](NC)[C@@H](CC(=O)O)OC; X1 = C[C@@H](N*)[C@@H](O)c1ccccc1; NMeV = CN[C@H](C(=O)O)C(C)C

Key:
A549 = assay: Antiproliferative activity against human A549 cells after 72 hrs by MTS assay; format: functional, cell-based; conditions: A549, 72 h
Outline: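 A549 human lung cancer cells (ATCC) grown in RPMI 1640 with 10% FCS and 1% glutamine at 37 °C, 5% CO2. Cells seeded at 2.5 × 10^3 per well and cultured 24 h, then treated at 1 and 10 μM final for 72 h. […] added for 2 h, absorbance read at 490 nm. Cytotoxicity index (OD490treated/OD490control × 100) taken from three experiments.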

U-87 MG = assay: Antiproliferative activity against human U87 cells after 72 hrs by MTS assay; format: functional, cell-based, U-87MG ATCC
Outline: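 U87 human glioblastoma cells (ATCC) kept in DMEM with 10% FCS and 1% glutamine at 37 °C, 5% CO2. Seeded at 2.5 × 10^3 cells/well, exposed after 24 h to compounds at 1 and 10 μM final for 72 h. […] added 2 h before reading absorbance at 490 nm. Percent cytotoxicity index (treated/control OD490 × 100) from three experiments.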

| EC50 (A549) [nM] | EC50 (U-87 MG) [nM] | Compound |
| --- | --- | --- |
| > 10000 | > 10000 | CC(C)=CCC/C(C)=C/Cc1cc(/C=C/c2cc(O)cc(Oc3ccc4c(c3)O[C@H](c3ccc(C/C=C(\C)CCC=C(C)C)c(O)c3O)[C@@H]4O)c2)cc(O)c1O |
| > 10000 | 50 | CC(C)=CCc1c(O)cc(/C=C/c2cc(O)c3c(c2)C[C@@H]2C(C)(C)[C@H](O)C[C@H](O)[C@@]2(C)O3)cc1O |
| > 10000 | 25 | CC(C)=CCC/C(C)=C/CC/C(C)=C/Cc1c(O)cc(/C=C/c2ccc(O)c(O)c2)cc1O |
| > 10000 | 7000 | COc1cc(/C=C/c2cc(O)c(CC=C(C)C)c(O)c2)cc(C/C=C(\C)CCC=C(C)C)c1O |
| 7000 | 5400 | CC(C)=CCC/C(C)=C/Cc1cc(/C=C/c2cc(O)c(CC=C(C)C)c(O)c2)cc(O)c1O [MAPPAIN] |

Further lines, the molecule ahead of its results:

| Compound | EC50 (A549) [nM] | EC50 (U-87 MG) [nM] |
| --- | --- | --- |
| CC[C@H](C)[C@@H]([C@@H](CC(=O)N1CCC[C@H]1[C@H](OC)[C@@H](C)C(=O)N[C@H](C)[C@@H](O)c1ccccc1)OC)N(C)C(=O)[C@@H](NC(=O)[C@@H](NC)C(C)C)C(C)C (H-[NMeV]V[Dil][Dolaproine]-X1) | 0.5 | 0.2 |
| CC(C)=CCC[C@]1(C)Oc2c(O)cc(/C=C/c3cc(O)c4c(c3)OC(C)(C)C(O)C4)cc2C[C@@H]1O (stereo partly drawn) | 240 | 450 |
| CC(C)=CCC/C(C)=C/Cc1cc(/C=C/c2cc(O)c3c(c2)OC(C)(C)[C@@H](O)C3)cc(O)c1O | 730 | 250 |
| COc1cc(/C=C/c2cc(O)c(CC=C(C)C)c(O)c2)cc2c1O[C@]1(C)C[C@@H](O)[C@@H](O)C(C)(C)[C@H]1C2 [SCHWEINFURTHIN E] | 260 | 200 |
| CC(C)=CCc1c(O)cc(/C=C/c2cc(O)c3c(c2)C[C@@H]2C(C)(C)[C@H](O)CC[C@@]2(C)O3)cc1O [SCHWEINFURTHIN G] | 800 | 45 |
| CC(C)=CCc1c(O)cc(/C=C/c2cc(O)c3c(c2)C[C@@H]2C(C)(C)[C@H](O)[C@H](O)C[C@@]2(C)O3)cc1O [VEDELIANIN] | 190 | 30 |
| COc1cc(/C=C/c2cc(O)c(CC=C(C)C)c(O)c2)cc2c1O[C@]1(C)CC[C@@H](O)C(C)(C)[C@H]1C2 [SCHWEINFURTHIN F] | 1500 | 240 |
| C/C(=C\Cc1cc(/C=C/c2cc(O)c3c(c2)OC(C)(C)[C@@H](O)C3)cc(O)c1O)CCC(O)C(C)(C)O (stereo partly drawn) | > 10000 | 500 |
| CC(C)=CCc1c(O)cc(/C=C/c2cc(O)c(O)c(C/C=C(\C)CCC(O)C(C)(C)O)c2)cc1O (stereo not drawn) | > 10000 | 100 |
